Reference: ChEMBL document CHEMBL1132319, “2,3-Dihydro-2-oxo-1H-benzimidazole-1-carboxamides with selective affinity for the 5-HT(4) receptor: synthesis and structure-affinity and structure-activity relationships of a new series of partial agonist and antagonist derivatives” (J Med Chem, 1999)

How the values were obtained:
[1] = molecular target: T1, Serotonin 3 (5-HT3) receptor (Rattus norvegicus, UniProt P35563+Q9JJ16); assay: Inhibitory concentration against 5-hydroxytryptamine 3 receptor in rat entorhinal cortex using [3H]-LY 278584 as radioligand
T1 sequence (P35563 whole entry): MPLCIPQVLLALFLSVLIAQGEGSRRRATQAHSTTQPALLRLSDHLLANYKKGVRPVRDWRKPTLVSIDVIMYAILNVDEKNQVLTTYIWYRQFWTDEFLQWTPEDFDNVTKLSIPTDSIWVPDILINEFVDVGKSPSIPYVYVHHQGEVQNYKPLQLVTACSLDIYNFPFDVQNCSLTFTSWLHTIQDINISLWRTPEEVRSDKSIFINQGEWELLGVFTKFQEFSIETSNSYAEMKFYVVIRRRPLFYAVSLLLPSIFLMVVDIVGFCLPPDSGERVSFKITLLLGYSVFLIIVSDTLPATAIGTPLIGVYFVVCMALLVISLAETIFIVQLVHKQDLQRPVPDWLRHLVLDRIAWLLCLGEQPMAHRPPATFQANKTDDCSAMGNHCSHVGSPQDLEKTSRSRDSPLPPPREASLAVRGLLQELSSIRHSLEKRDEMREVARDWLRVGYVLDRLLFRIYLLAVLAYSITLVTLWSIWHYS
T1 sequence (Q9JJ16 whole entry): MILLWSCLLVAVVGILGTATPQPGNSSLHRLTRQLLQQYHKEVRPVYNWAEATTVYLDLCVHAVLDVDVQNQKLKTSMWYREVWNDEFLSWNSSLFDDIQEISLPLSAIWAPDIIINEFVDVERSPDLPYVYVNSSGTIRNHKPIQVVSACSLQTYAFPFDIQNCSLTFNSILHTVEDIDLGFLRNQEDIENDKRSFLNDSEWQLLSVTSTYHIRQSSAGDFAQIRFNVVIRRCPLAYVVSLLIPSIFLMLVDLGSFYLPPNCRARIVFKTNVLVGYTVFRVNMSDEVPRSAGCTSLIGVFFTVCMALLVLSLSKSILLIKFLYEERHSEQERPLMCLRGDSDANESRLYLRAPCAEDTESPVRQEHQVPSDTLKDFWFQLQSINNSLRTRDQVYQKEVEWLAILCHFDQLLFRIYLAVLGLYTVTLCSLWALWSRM
Method in brief: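 Male Wistar rat entorhinal cortex membranes in 50 mM Tris-HCl with 5 mM CaCl2, 0.1% ascorbate and 10 μM pargyline (1:40 wt/vol, 500–600 μg protein), with 2 nM [3H]LY 278584. Nonspecific binding with 10 μM 5-HT.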

[2] = molecular target: T2, 5-hydroxytryptamine receptor 4 (Cavia porcellus, UniProt O70528); assay: Binding affinity against 5-hydroxytryptamine 4 receptor in guinea pig striatum using [3H]GR-113808 as radioligand
Method in brief: (§1)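 Male Dunkin–Hartley guinea pig striatal membranes in 50 mM Hepes pH 7.4 (1:80 wt/vol, 800–900 μg protein) with 0.1 nM [3H]GR 113808. Nonspecific binding with 10 μM 5-HT. Incubated 30 min at 25 °C, then filtered on PEI-treated filters and counted by scintillation. 10–12 displacer concentrations; two experiments in triplicate; IC50 and Ki.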

[3] = test system: 5-HT4 receptor (Rattus norvegicus); assay: Antagonistic activity against 5-hydroxytryptamine 4 receptor
[4] = test system: 5-HT4 receptor (Rattus norvegicus); assay: Agonistic activity against 5-hydroxytryptamine 4 receptor
[5] = molecular target: T2, 5-hydroxytryptamine receptor 4; assay: Displacement of [3H]GR-113808 from 5-hydroxytryptamine 4 receptor in guinea pig striatum; method in brief: as §1

T2 sequence (O70528 whole entry): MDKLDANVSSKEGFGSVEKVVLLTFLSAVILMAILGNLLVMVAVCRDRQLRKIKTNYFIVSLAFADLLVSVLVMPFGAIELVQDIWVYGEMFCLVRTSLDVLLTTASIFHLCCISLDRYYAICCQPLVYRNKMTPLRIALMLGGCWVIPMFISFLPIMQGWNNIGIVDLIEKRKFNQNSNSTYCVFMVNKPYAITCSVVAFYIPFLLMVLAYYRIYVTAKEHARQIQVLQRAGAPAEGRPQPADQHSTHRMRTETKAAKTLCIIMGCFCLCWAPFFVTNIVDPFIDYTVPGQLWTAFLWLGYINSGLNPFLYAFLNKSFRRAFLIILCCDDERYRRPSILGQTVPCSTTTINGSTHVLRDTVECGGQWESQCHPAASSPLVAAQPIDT

SMILES | IC50 [1] | Ki [2] | pKb [3] | Intrinsic activity [4] | IC50 [5] | Ki [1]
CC(C)N1CCN(CCNC(=O)n2c(=O)n(C3CC3)c3ccccc32)CC1 | > 1000 nM | 6.7 nM | – | – | – | –
Cn1cc(C(=O)OCC2CCN(CCNS(C)(=O)=O)CC2)c2ccccc21 | > 1000 nM | 0.11 nM | – | – | – | –
CC(C)n1c(=O)n(C(=O)NCCN2CCN(Cc3ccc4c(c3)OCO4)CC2)c2ccccc21 | > 1000 nM | – | < 6 | 0.3 | > 1000 nM | –
CCCCN1CCN(CCNC(=O)n2c(=O)n(CC)c3ccccc32)CC1 | > 1000 nM | 34.1 nM | 7.73 | < 0.3 | – | –
CCCCN1CCN(CCNC(=O)n2c(=O)n(C3CC3)c3ccccc32)CC1 | > 1000 nM | 13.3 nM | 7.51 | 0.46 | – | –
CN1CCN(CCNC(=O)n2c(=O)n(CCc3ccccc3)c3ccccc32)CC1 | > 1000 nM | – | – | – | > 1000 nM | –
CC(C)n1c(=O)n(C(=O)NCCN2CC[N+](C)(C)CC2)c2ccccc21 | > 1000 nM | 68.5 nM | < 6 | 0.75 | – | –
CC(C)n1c(=O)n(C(=O)NCCN2CCN(CCCOc3ccc(F)cc3)CC2)c2ccccc21 | > 1000 nM | 375 nM | – | – | – | –
CCCN1CCN(CCNC(=O)n2c(=O)n(C3CC3)c3ccccc32)CC1 | > 1000 nM | 8.2 nM | 7.46 | 0.41 | – | –
CC(C)n1c(=O)n(C(=O)NCN2CCN(C)CC2)c2ccccc21 | – | – | – | – | > 1000 nM | 309 nM
CCn1c(=O)n(C(=O)NCCN2CCN(C(C)C)CC2)c2ccccc21 | > 1000 nM | 25.2 nM | – | – | – | –
CCCN1CCN(CCNC(=O)n2c(=O)n(C(C)C)c3ccccc32)CC1 | > 1000 nM | 87.3 nM | 6.89 | 0.68 | – | –
CCn1c(=O)n(C(=O)NCCN2CCN(C)CC2)c2ccccc21 | > 1000 nM | 75.4 nM | 6.79 | < 0.3 | – | –
CC(C)n1c(=O)n(C(=O)NCCN2CCN(C)CC2)c2cc(F)c(N)cc21 | > 1000 nM | – | < 6 | < 0.3 | > 1000 nM | –
CN1CCN(CCNC(=O)n2c(=O)n(C3CC3)c3ccccc32)CC1 | > 1000 nM | 10.2 nM | – | – | – | –
COc1ccc2c(c1)n(C(=O)NCCN1CCN(C)CC1)c(=O)n2C(C)C | > 1000 nM | – | < 6 | < 0.3 | > 1000 nM | –
C=CC[N+]1(C)CCN(CCNC(=O)n2c(=O)n(C(C)C)c3ccccc32)CC1 | > 1000 nM | 56.3 nM | 6.28 | < 0.3 | – | –
CCCCN1CCN(CCNC(=O)n2c(=O)n(C(C)C)c3ccccc32)CC1 | > 1000 nM | 38.9 nM | – | – | – | –
CCN1CCN(CCNC(=O)n2c(=O)n(C(C)C)c3ccccc32)CC1 | > 1000 nM | 104 nM | 6.62 | 0.87 | – | –
CC(C)n1c(=O)n(C(=O)NCCCN2CCN(C)CC2)c2ccccc21 | > 1000 nM | – | < 6 | < 0.3 | > 1000 nM | –

SMILES | IC50 [1] | Ki [2] | pKb [3] | Intrinsic activity [4] | IC50 [5] | Ki [1]
CC(C)n1c(=O)n(C(=O)NN2CCN(C)CC2)c2ccccc21 | – | – | < 6 | < 0.3 | > 1000 nM | 201 nM
CC(C)n1c(=O)n(C(=O)NCCN2CCN(Cc3ccc(F)cc3)CC2)c2ccccc21 | > 1000 nM | 262 nM | – | – | – | –
CN1CCN(CCCNC(=O)n2c(=O)n(C3CC3)c3ccccc32)CC1 | > 1000 nM | 39.7 nM | 6.4 | 0.46 | – | –
CCN1CCN(CCNC(=O)n2c(=O)n(CC)c3ccccc32)CC1 | > 1000 nM | 17.9 nM | – | – | – | –
CN1CCN(CCNC(=O)n2c(=O)n(C)c3ccccc32)CC1 | > 1000 nM | 306 nM | < 6 | 0.42 | – | –
CCCn1c(=O)n(C(=O)NCCN2CCN(C)CC2)c2ccccc21 | > 1000 nM | 253 nM | < 6 | 0.48 | – | –
CN1CCN(CNC(=O)n2c(=O)n(C3CC3)c3ccccc32)CC1 | > 1000 nM | 49.4 nM | 6.19 | 0.53 | – | –
CC(C)n1c(=O)n(C(=O)NC2CC3CCC(C2)N3C)c2ccccc21 (centres undefined) | – | 63.9 nM | – | – | – | 0.5 nM
CC(C)n1c(=O)n(C(=O)NCCN2CCN(C)CC2)c2ccccc21 | > 1000 nM | 91.1 nM | < 6 | 0.94 | – | –
CN1CCN(CCNC(=O)n2c(=O)n(Cc3ccccc3)c3ccccc32)CC1 | > 1000 nM | – | < 6 | < 0.3 | > 1000 nM | –
CN1CCN(CCNC(=O)n2c(=O)[nH]c3ccccc32)CC1 | > 1000 nM | – | < 6 | 0.35 | 1000 nM | –
C=CCn1c(=O)n(C(=O)NCCN2CCN(C)CC2)c2ccccc21 | > 1000 nM | – | < 6 | 0.63 | > 1000 nM | –
CCCN1CCN(CCNC(=O)n2c(=O)n(CC)c3ccccc32)CC1 | > 1000 nM | 16.9 nM | – | – | – | –
CC(C)n1c(=O)n(C(=O)NCCN2CCN(C)CC2)c2cc(F)ccc21 | > 1000 nM | 108 nM | 6.88 | 0.67 | – | –
CCCCn1c(=O)n(C(=O)NCCN2CCN(C)CC2)c2ccccc21 | > 1000 nM | – | < 6 | < 0.3 | > 1000 nM | –
CC(C)n1c(=O)n(C(=O)NCCN2CCN(C)CC2)c2cc(F)c([N+](=O)[O-])cc21 | > 1000 nM | – | – | – | > 1000 nM | –
Cc1cccc2c1n(C(C)C)c(=O)n2C(=O)NCCN1CCN(C)CC1 | – | 216 nM | – | – | – | –
CC(C)N1CCN(CCNC(=O)n2c(=O)n(C(C)C)c3ccccc32)CC1 | > 1000 nM | 89.8 nM | – | – | – | –
CC(C)n1c(=O)n(C(=O)NCCN2CCN(C)CC2)c2cc(Cl)ccc21 | > 1000 nM | – | < 6 | 0.7 | > 1000 nM | –
CCCC[N+]1(C)CCN(CCNC(=O)n2c(=O)n(C(C)C)c3ccccc32)CC1 | > 1000 nM | 66.3 nM | 6 | 0.93 | – | –
